Laboratory results taken from PMC12010439 (Cell, 2024).
Each block holds one compound with its values, some of them ahead of it.

Key:
[1] = test system: HT29 colon cancer cell line xenografts; experiment: HT29 colon cancer cell line xenograft treated with alvespimycin; type: in vivo, BALB/c nude mice; conditions: alvespimycin 50 mg/kg intraperitoneally daily, N = 9
Method in brief: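 Female BALB/c nude mice, 4–6 weeks old, received 5×10^6 HT29 cells in 100 μL PBS subcutaneously in the dorsal flank. On day 0 they were randomised to vehicle (2% DMSO in PBS) or test compound at 50 mg/kg i.p. daily, N = 9 per group, and sacrificed 7 days later. Tumours were measured by caliper every 1–3 days; volume = (width)2 × length × 0.52; mean ± sd.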

[2] = test system: eight cell lines representing different cancer types; experiment: Drug response viability assay; type: cell-based; conditions: 48 h
UCEC tumors = conditions: cited from earlier work
[3] = test system: T cells of HLA-A*02 healthy donors; experiment: IFN-γ ELISpot assay; type: cell-based, human
[4] = CD8+ T cell cultures of donor US1 with HLA-A*02:11, peptide 12.5 μg/mL, about 16 hrs (BCM)
[5] = donor CN1 with HLA-A*02:01, peptide 10 μg/mL, 20h co-culture (Fudan)

Compound: CO[C@H]1/C=C\C=C(/C)C(=O)NC2=CC(=O)C(NCCN(C)C)=C(C[C@@H](C)C[C@H](OC)[C@H](O)[C@@H](C)/C=C(\C)[C@@H]1OC(N)=O)C2=O [alvespimycin]
tumor regression [1]: began to induce tumor regression after seven days of treatment
IC50 [2]: < 1000 nM

Compound: COc1cccc2c1C(=O)c1c(O)c3c(c(O)c1C2=O)C[C@@](O)(C(=O)CO)C[C@@H]3O[C@H]1C[C@H](N)[C@H](O)[C@H](C)O1 [doxorubicin]
overall response rate (UCEC tumors; unselected UCEC patients): 16%

Compound: O=C1c2c(O)ccc(O)c2C(=O)c2c(NCCNCCO)ccc(NCCNCCO)c21 [mitoxantrone]
clinical activity (UCEC tumors; UCEC tumors among unselected patients): lack clinical activity

IC50 [2]: < 1000 nM
Compound: C=CCNC1=C2C[C@@H](C)C[C@H](OC)[C@H](O)[C@@H](C)/C=C(\C)[C@H](OC(N)=O)[C@@H](OC)/C=C\C=C(/C)C(=O)NC(=CC1=O)C2=O [tanespimycin]

Compound: CILESLFRAV [PEP4]
T cell reactivity, IFN-γ ELISpot [3, 4]: strong reactivity

Compound: FSYAWPFYNPV [PEP28]
T cell reactivity, IFN-γ ELISpot [3, 5]: strong reactivity

Compound: MMGLYDGMEHL [PEP17]
T cell reactivity, IFN-γ ELISpot [3, 4]: strong reactivity

Compound: YLVERQLQEI [PEP40]
T cell reactivity, IFN-γ ELISpot [3, 5]: strong reactivity
